APJ antag = antagonists of human APJ apelin receptor; CHO-K1 APJ beta-arrestin complementation, luminescence; AID 2521; hit rate 0.32% among 330,000; inhibition, % at 20 µM;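 active = inhibition above about 40% at 20 µM, limit read from the data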;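 note: cells challenged with 10 nM apelin-13 agonist together with compound; plate controls were apelin-13 plus DMSO wells for no effect and DMSO wells lacking apelin-13 for full effect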
CXCR6 inh = CXCR6 (human) receptor inhibition; O00574; CHO-K1 PathHunter CXCR6 beta-arrestin, luminescence; inhibition, % at 20 µM; hit rate 0.36% among 360,000; in the data active = inhibition above about 34%, passing the limit was not always enough;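 note: antagonist mode with CXCL16 agonist at 10 nM final; 0% = 10 nM CXCL16 with DMSO and 100% = unstimulated wells without agonist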
APJ agonist = activates the human apelin receptor APJ; activation, % at 20 µM; hit rate 0.11% among 330,000; P35414; CHO-K1 APJ PathHunter beta-arrestin, luminescence; 0% DMSO wells, 100% apelin;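 active = activation more than six SD over the plate average, tested at 20 µM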;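 note: 0% = DMSO alone and 100% = apelin-13 at 10 nM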
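Assay system: engineered CHO-K1 APJ arrestin reporter cells; Amount: 1000 CHO-K1 reporter cells seeded per well; Dosing: one dose, 20 µM compound, 1% DMSO; Times: compound stimulation 90 min at 25 °C, detection 60 min; Measured by: luminescent beta-gal fragment complementation, chemiluminescent substrate; Read-out: APJ–arrestin association signal; Controls: DMSO vs Apelin-13 10 nM.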
EBI2 antag = antagonists of human EBI2 receptor | EBI2 beta-arrestin recruitment, luminescence, 7a,25-OHC stimulated | inhibition, % at 5 µM | hit rate 0.81% among 360,000 | AID 651636; in the data active = inhibition above about 38%;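 note: enzyme fragment complementation signal reports receptor beta-arrestin coupling in cells; 0% = agonist plus DMSO wells and 100% = wells without agonist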
CCR6 antagonist = blocks CCL20-driven beta-arrestin recruitment at human CCR6; P51684; CHO-K1 CCR6 PathHunter beta-arrestin, luminescence, CCL20-stimulated; inhibition, % at 20 µM; hit rate 0.49% among 340,000; AID 493098;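 active = compounds whose inhibition of the agonist-driven luminescence signal at 20 µM reaches about 50%, limit read from the data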;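 note: cells stimulated with CCL20 at 14 nM final; plate controls were DMSO with CCL20 for no effect and DMSO without agonist for full effect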
Target sequence (P51684 whole entry, looked up): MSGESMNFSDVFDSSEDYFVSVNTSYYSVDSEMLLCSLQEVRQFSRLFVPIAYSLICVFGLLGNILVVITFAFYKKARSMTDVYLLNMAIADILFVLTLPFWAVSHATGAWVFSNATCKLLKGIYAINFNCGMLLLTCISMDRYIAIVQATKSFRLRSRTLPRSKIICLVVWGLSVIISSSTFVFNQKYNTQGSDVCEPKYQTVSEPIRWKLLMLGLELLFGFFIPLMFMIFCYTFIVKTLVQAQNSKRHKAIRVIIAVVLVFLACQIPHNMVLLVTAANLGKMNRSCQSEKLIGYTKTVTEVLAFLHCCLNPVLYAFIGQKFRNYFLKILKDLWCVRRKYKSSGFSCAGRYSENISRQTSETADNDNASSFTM
EBI2 antag conf = confirmation of human EBI2 receptor antagonists; shares compounds with EBI2 antag; EBI2 beta-arrestin luminescence, 7a,25-OHC antagonism; inhibition, % at 5 µM; hit rate 29% among 2,400; AID 651997;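 active = inhibition of at least 50%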
EBI2 agonist = counter-screen for EBI2 antagonists: EBI2 agonist activity; shares compounds with EBI2 antag; EBI2-expressing cells, agonist mode, luminescence, 60 min; 0% vehicle, 100% 7α,25-dihydroxycholesterol control; activation, % at 5 µM; 2,400 tested, under 10 active;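 active = activation of at least 50%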
bGal counter = inhibits E. coli beta-galactosidase, counter-screen for EBI2 antagonists; shares compounds with EBI2 antag; purified beta-galactosidase, luminescent Galacton Star, 15 min; inhibition, % at 5 µM; hit rate 1% among 2,400; AID 652176;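 active = replicate-average signal at least 3 plate SD below neutral wells, shown as high inhibition, flagging enzyme-inhibiting false positives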;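 note: 0% = DMSO wells with enzyme and 100% = wells lacking enzyme; higher means stronger loss of beta-gal luminescence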
* marks the source's active call; other numbers are inactive results; · = no result given. A selection: hits, their analogues and other compounds. The true share with any hit is near 1.5%.

SMILES	APJ antag	CXCR6 inh	APJ agonist	EBI2 antag	CCR6 antagonist	EBI2 antag conf	EBI2 agonist	bGal counter
CCCC(=O)n1nc(-c2ccccc2)nc1SC	-0.5	-7.8	-7.7	42.7*	-8.4	24.2	1.2	7.2
C[C@H]1CN=C(Nc2ccccc2)N1CC1CCCCCC1	5.4	3.9	3.1	-7.9	0.5	·	·	·
COCCNC(=O)Cn1cc(/C=N/NC(=O)c2ccc(Oc3ccc(O)cc3)cc2)c2ccccc21	-12.3	-6.3	-1.6	8.8	14.1	·	·	·
Cc1ccc(CN2CC(C(=O)Nc3ccc(S(=O)(=O)N4CCCCC4)cc3)CC2=O)cc1 (stereo not drawn)	-6.7	-10.0	-0.9	50.0*	18.2	27.9	-1.4	-12.3
COc1ccc(C(C)=O)cc1CSc1nc2ccccc2c(=O)n1-c1ccccc1C	0.6	11.8	3.6	44.3*	2.4	22.6	1.0	6.8
Cc1cc2nc(-c3ccc(C#N)cc3)c(Cc3cccc(F)c3)n2c(C)c1Br	·	5.1	·	44.3*	·	42.9	-1.3	-16.4
COc1ccc(NC(=O)C2(C)Cc3c(-c4cccc(C(N)=O)c4)ccnc3O2)cc1OC (stereo not drawn)	·	1.8	·	-0.1	·	·	·	·
Cc1[nH]c(-c2ccc(F)cc2)cc1C(=O)N1CCN(c2ccccc2F)CC1	4.7	10.9	-0.4	90.9*	-27.6	85.2*	-0.3	8.5
C=C(C)c1nc(Oc2ccccc2)nc(Oc2ccccc2)n1	·	-23.8	·	-12.1	-7.5	·	·	·
O=C(/C=C/c1ccccc1)N1CCN(CCN2C(=O)c3cccc4cccc(c34)C2=O)CC1	-1.0	10.0	-2.1	92.3*	19.1	83.8*	-0.8	4.5
O=C(c1ccc(-n2cncn2)c([N+](=O)[O-])c1)N1CCN(S(=O)(=O)c2ccccc2Br)CC1	-20.5	-13.8	4.7	13.6	-4.2	·	·	·
COc1ccc(CCNC(=S)Nc2ccc(C(C)C)cc2)cc1	0.2	-4.8	-1.1	24.3	15.5	·	·	·
CCOC(=O)c1c(NC(=O)C2=C(C)NC(=S)NC2c2ccc(F)cc2)sc(C)c1C (stereo not drawn)	17.2	-2.1	-2.4	82.1*	10.7	52.9*	1.1	-3.2
CCOC(=O)C1CCCN(C(=O)c2cc3cc(F)ccc3[nH]2)C1 (stereo not drawn)	13.1	-16.0	-2.8	-0.3	19.3	·	·	·
CCOC(=O)Nc1ccc2c(CN3CCN(S(=O)(=O)c4ccc(C(C)C)cc4)CC3)cc(=O)oc2c1	6.7	2.8	-0.6	54.8*	8.4	10.1	-0.5	-12.3
CN(C)CCCNC(=S)N1CCn2c(nc3ccccc32)C1	-24.1	7.2	·	-15.9	-3.9	·	·	·
CC(=O)CCc1ccc(Oc2nc(-c3cccnc3)nc3ccccc23)cc1	-8.4	-7.1	-3.4	53.9*	4.6	25.0	1.4	3.1
O=C1C=C(O)c2c(O)cccc2C1=O	-80.8	·	-4.2	·	·	·	·	·
O=C(/C=C/c1ccc(Cl)cc1)N1CCOCC1	8.0	2.9	-4.7	50.2*	14.6	30.0	-1.2	-10.0
COc1ccc(-c2cc(C3CCN(c4ccc(C(C)=O)cc4[N+](=O)[O-])CC3)[nH]n2)cc1	6.9	13.5	0.3	8.9	18.2	·	·	·
COc1ccccc1N1CCN(C(=O)c2cc(-c3ccc(F)cc3)[nH]c2C)CC1	-5.0	8.4	0.9	95.3*	7.0	71.5*	-0.7	-6.0
CCOc1ccc(N2CSC(=S)N(c3ccc(OCC)cc3)C2)cc1	5.0	6.0	-4.4	61.9*	8.3	16.8	-0.7	0.8
CCOC(=O)N1CCN(C(=O)c2ccc3ccccc3c2)CC1	-1.6	-3.4	0.0	67.6*	14.9	30.9	-1.4	-9.8
COc1ccc(C2=CC(=O)C[C@H](c3ccc4c(c3)OCO4)C2)cc1	1.3	5.4	-5.2	41.4	15.1	·	·	·
COC(=O)[C@@]1(Cc2ccc(F)cc2)[C@H]2c3cc(C(=O)N(C)C)n(CCc4c[nH]c5ccc(O)cc45)c3C[C@H]2CN1C(=O)c1ccccc1	·	-7.2	·	6.9	·	·	·	·
